Results reported in ChEMBL document CHEMBL1132565 (J Med Chem, 1999).
Activity calls are given as the source filed them.

Experiments:
[1] = target: Delta-type opioid receptor (Mus musculus, UniProt P32300); test: Displacement of [3H]NLT from Opioid receptor delta 1 of adult male mouse brain.
[2] = Half-life time of enzymatic breakdown in mouse liver.; format: ADME
Outline: (§1)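 Methanol added to stop each sample, followed by centrifugation. Residual activity in the supernatant was bioassayed on GPI or MVD and expressed as % of time-0 recovery. Three experiments.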

Cavia porcellus = species on record: Cavia porcellus; test: In vitro concentration required to inhibit electrically evoked twitch in isolated guinea pig ileum.; format: functional
Outline: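 Myenteric plexus-longitudinal muscle strips from male guinea pig small intestine, field-stimulated with supramaximal bipolar rectangular pulses. Inhibition of the electrically evoked twitch measured. IC50 taken from concentration-response curves, at least six tissues.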

Mus musculus [3] = species on record: Mus musculus; test: In vitro concentration required to inhibit electrically evoked twitch in isolated mouse vas deferens.; format: functional
Outline: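 Mouse vas deferens field-stimulated with supramaximal bipolar rectangular pulses. Inhibition of the electrically evoked twitch measured. IC50 taken from concentration-response curves, at least six tissues.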

Mu-type opioid receptor = Mu-type opioid receptor (Mus musculus, UniProt P42866); test: Displacement of [3H]-DAGO from Opioid receptor mu 1 of adult male mouse brain.; format: tissue-based
Outline: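 Crude membranes from adult male Albino Swiss mouse brain, pre-incubated 30 min at 25 °C to remove endogenous opioids. Competition against [3H]DAGO 0.5 nM on 1 mg membrane protein in 50 mM Tris-HCl pH 7.4, 35 °C for 90 min. Nonspecific binding defined with 10 µM naloxone, 12 inhibitor concentrations. GF/B filtration and scintillation counting. Ki from competition curves, run in triplicate.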

[4] = Half-life time of enzymatic breakdown in mouse brain.; format: ADME; outline: as §1
Mus musculus [5] = test: Antinociceptive activity after subcutaneous administration in mice was determined in analgesia hotplate test; format: functional
Outline: (§2)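 Male CD-1 mice (25-30 g), peptide dissolved in sterile Ringer's solution and injected subcutaneously at 0.05 mL/10 g, 5-8 animals per dose. Hot plate at 55 °C, latency to back-paw licking or escape jump recorded. Cut-off 15 s. Mice not responding within 5 s before drug were excluded. Testing every 15 min for the first hour, then every 30 min. %MPE calculated. AD50 with 95% CL by Litchfield-Wilcox.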

Mus musculus [6] = test: Antinociceptive activity after subcutaneous administration in mice.; format: functional; outline: as §2
Mus musculus [7] = test: Antinociceptive activity after subcutaneous administration in mice. p<0.05 vs dermorphin; format: functional; outline: as §2
Mus musculus [8] = test: Antinociceptive activity after subcutaneous administration in mice; the highest dose tested, 100 uM/Kg, was unable to produce a significant analgesia.; format: functional, organism-based; outline: as §2

Sequence of Mu-type opioid receptor (P42866 whole entry): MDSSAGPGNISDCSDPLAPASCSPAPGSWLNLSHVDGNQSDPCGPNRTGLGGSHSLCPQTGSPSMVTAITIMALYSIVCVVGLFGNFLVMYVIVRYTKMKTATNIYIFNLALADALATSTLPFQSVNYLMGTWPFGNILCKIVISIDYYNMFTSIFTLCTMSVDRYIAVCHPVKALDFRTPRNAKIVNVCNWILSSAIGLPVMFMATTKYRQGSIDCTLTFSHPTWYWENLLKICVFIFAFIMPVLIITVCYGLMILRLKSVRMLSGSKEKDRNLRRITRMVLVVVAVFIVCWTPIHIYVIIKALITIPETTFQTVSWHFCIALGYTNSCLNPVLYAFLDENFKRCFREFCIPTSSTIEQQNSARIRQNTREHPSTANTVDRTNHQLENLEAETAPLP
Sequence of Delta-type opioid receptor (P32300 whole entry): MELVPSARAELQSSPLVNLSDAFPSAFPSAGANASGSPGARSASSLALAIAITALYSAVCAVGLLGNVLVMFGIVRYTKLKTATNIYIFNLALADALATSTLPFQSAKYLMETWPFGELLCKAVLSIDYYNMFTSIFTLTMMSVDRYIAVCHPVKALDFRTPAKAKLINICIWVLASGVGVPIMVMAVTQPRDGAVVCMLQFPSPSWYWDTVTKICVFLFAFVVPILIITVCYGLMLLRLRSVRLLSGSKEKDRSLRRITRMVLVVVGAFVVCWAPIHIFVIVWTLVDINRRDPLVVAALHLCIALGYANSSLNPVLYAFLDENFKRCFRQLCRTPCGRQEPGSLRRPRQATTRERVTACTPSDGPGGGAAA

SMILES	Ki [1] [µM]	half-life [2] [h]	IC50 (Cavia porcellus) [µM]	IC50 (Mus musculus [3]) [µM]	Ki (Mu-type opioid receptor) [µM]	half-life [4] [h]	AD50 (Mus musculus [5]) [µM/kg]	AD50 (Mus musculus [6]) [µM/kg]	AD50 (Mus musculus [7]) [µM/kg]	AD50 (Mus musculus [8])
CC(=O)O[C@H]1[C@H](O)[C@@H](O)[C@@H](O)O[C@@H]1COC(=O)[C@H](CO)NC(=O)[C@@H](NC(=O)[C@@H](NC(=O)[C@H](CC(=O)O)NC(=O)[C@H](Cc1ccccc1)NC(=O)[C@@H](C)NC(=O)[C@@H](N)Cc1ccc(O)cc1)C(C)C)C(C)C	0.028	4	1.9	0.0027	1.92	> 4	–	–	–	–
CC(=O)O[C@H]1[C@@H](OC(=O)[C@@H](C)NC(=O)[C@@H](NC(=O)[C@@H](NC(=O)[C@H](CC(=O)O)NC(=O)[C@H](Cc2ccccc2)NC(=O)[C@@H](C)NC(=O)[C@@H](N)Cc2ccc(O)cc2)C(C)C)C(C)C)O[C@H](O)[C@H](O)[C@H]1O	–	–	–	–	–	–	61	–	–	–
C[C@@H](NC(=O)[C@@H](N)Cc1ccc(O)cc1)C(=O)N[C@@H](Cc1ccccc1)C(=O)NCC(=O)N[C@@H](Cc1ccc(O)cc1)C(=O)N1CCC[C@H]1C(=O)N[C@@H](CO)C(=O)OC[C@H]1O[C@H](O)[C@H](O)[C@@H](O)[C@@H]1O	–	0.5	0.0035	0.04	–	0.633	1.4	–	–	–
CC(C)[C@H](NC(=O)[C@H](CC(=O)O)NC(=O)[C@H](Cc1ccccc1)NC(=O)[C@@H](C)NC(=O)[C@@H](N)Cc1ccc(O)cc1)C(=O)N[C@H](C(=O)N[C@H](CO)C(=O)OC[C@H]1O[C@H](O)[C@H](O)[C@@H](O)[C@@H]1O)C(C)C	–	–	–	–	–	–	44	–	–	–
CC(=O)O[C@H]1[C@H](O)[C@@H](O)[C@@H](O)O[C@@H]1COC(=O)[C@H](CO)NC(=O)[C@@H]1CCCN1C(=O)[C@H](Cc1ccc(O)cc1)NC(=O)CNC(=O)[C@H](Cc1ccccc1)NC(=O)[C@@H](C)NC(=O)[C@@H](N)Cc1ccc(O)cc1	–	1	0.0082	0.018	–	1.5	–	4.6	–	–
CC(=O)O[C@H]1[C@@H](OC(=O)[C@H](C)NC(=O)[C@@H](NC(=O)[C@@H](NC(=O)[C@H](CC(=O)O)NC(=O)[C@H](Cc2ccccc2)NC(=O)[C@@H](C)NC(=O)[C@@H](N)Cc2ccc(O)cc2)C(C)C)C(C)C)O[C@H](O)[C@H](O)[C@H]1O	0.16	–	> 2	0.043	2.83	–	–	–	–	–
C[C@H](NC(=O)[C@@H]1CCCN1C(=O)[C@H](Cc1ccc(O)cc1)NC(=O)CNC(=O)[C@H](Cc1ccccc1)NC(=O)[C@@H](C)NC(=O)[C@@H](N)Cc1ccc(O)cc1)C(=O)OC[C@H]1O[C@H](O)[C@H](O)[C@@H](O)[C@H]1O	2.85	–	0.004	0.055	0.0025	–	1.1	–	–	–
CC(C)[C@H](NC(=O)[C@H](CC(=O)O)NC(=O)[C@H](Cc1ccccc1)NC(=O)[C@@H](C)NC(=O)[C@@H](N)Cc1ccc(O)cc1)C(=O)N[C@H](C(=O)N[C@@H](CO)C(N)=O)C(C)C	0.03	–	1.4	0.0043	1.1	–	–	–	–	–
CC(=O)O[C@H]1[C@H](O)[C@@H](O)[C@@H](O)O[C@@H]1COC(=O)[C@@H](CO)NC(=O)[C@@H](NC(=O)[C@@H](NC(=O)[C@H](CC(=O)O)NC(=O)[C@H](Cc1ccccc1)NC(=O)[C@@H](C)NC(=O)[C@@H](N)Cc1ccc(O)cc1)C(C)C)C(C)C	–	–	–	–	–	–	–	70	–	–
CC(C)[C@H](NC(=O)[C@H](CC(=O)O)NC(=O)[C@H](Cc1ccccc1)NC(=O)[C@@H](C)NC(=O)[C@@H](N)Cc1ccc(O)cc1)C(=O)N[C@H](C(=O)N[C@@H](C)C(N)=O)C(C)C	0.04	–	> 2	0.0069	1.9	–	–	–	–	–
C[C@H](NC(=O)[C@@H]1CCCN1C(=O)[C@H](Cc1ccc(O)cc1)NC(=O)CNC(=O)[C@H](Cc1ccccc1)NC(=O)[C@@H](C)NC(=O)[C@@H](N)Cc1ccc(O)cc1)C(N)=O	1.11	–	0.0016	0.024	0.0012	–	–	–	–	–
C[C@@H](NC(=O)[C@@H](N)Cc1ccc(O)cc1)C(=O)N[C@@H](Cc1ccccc1)C(=O)NCC(=O)N[C@@H](Cc1ccc(O)cc1)C(=O)N1CCC[C@H]1C(=O)N[C@@H](CO)C(N)=O [DERMORPHIN]	–	0.167	0.0015	0.019	0.0011	0.333	–	2.4	–	–
CC(C)[C@H](NC(=O)[C@H](CC(=O)O)NC(=O)[C@H](Cc1ccccc1)NC(=O)[C@@H](C)NC(=O)[C@@H](N)Cc1ccc(O)cc1)C(=O)N[C@H](C(=O)NCC(N)=O)C(C)C [DELTORPHIN C]	–	1.83	1.24	0.0002	1.98	4	–	87	–	–
C[C@@H](NC(=O)[C@@H](N)Cc1ccc(O)cc1)C(=O)N[C@@H](Cc1ccccc1)C(=O)NCC(=O)N[C@@H](Cc1ccc(O)cc1)C(=O)N1C[C@H](O)C[C@H]1C(=O)N[C@@H](CCCCN)C(N)=O	1.41	0.333	0.0021	0.035	0.0005	0.5	–	–	0.9	–
CC(C)[C@H](NC(=O)[C@H](CC(=O)O)NC(=O)[C@H](Cc1ccccc1)NC(=O)[C@@H](C)NC(=O)[C@@H](N)Cc1ccc(O)cc1)C(=O)N[C@H](C(=O)N[C@H](C)C(=O)O[C@H]1O[C@H](O)[C@H](O)[C@@H](O)[C@H]1O)C(C)C	–	–	–	–	–	–	19	–	–	–
CC(=O)O[C@@H]1[C@H](O)[C@@H](O)[C@@H](O)O[C@@H]1COC(=O)[C@H](C)NC(=O)[C@@H]1CCCN1C(=O)[C@H](Cc1ccc(O)cc1)NC(=O)CNC(=O)[C@H](Cc1ccccc1)NC(=O)[C@@H](C)NC(=O)[C@@H](N)Cc1ccc(O)cc1	> 5	–	0.006	0.065	0.0112	–	–	6.6	–	–
CC(C)[C@H](NC(=O)[C@H](CC(=O)O)NC(=O)[C@H](Cc1ccccc1)NC(=O)[C@@H](C)NC(=O)[C@@H](N)Cc1ccc(O)cc1)C(=O)N[C@H](C(=O)N[C@H](C)C(N)=O)C(C)C	–	–	–	–	–	–	–	–	–	inactive
CC(C)[C@H](NC(=O)[C@H](CC(=O)O)NC(=O)[C@H](Cc1ccccc1)NC(=O)[C@@H](C)NC(=O)[C@@H](N)Cc1ccc(O)cc1)C(=O)N[C@H](C(=O)N[C@@H](CO)C(=O)OC[C@H]1O[C@H](O)[C@H](O)[C@@H](O)[C@@H]1O)C(C)C	0.023	3	1.6	0.0031	0.879	> 4	–	–	–	–
CC(C)[C@H](NC(=O)[C@H](CC(=O)O)NC(=O)[C@H](Cc1ccccc1)NC(=O)[C@@H](C)NC(=O)[C@@H](N)Cc1ccc(O)cc1)C(=O)N[C@H](C(=O)N[C@@H](C)C(=O)O[C@H]1O[C@H](O)[C@H](O)[C@@H](O)[C@H]1O)C(C)C	0.176	–	> 2	0.036	1.59	–	–	–	–	–
